# Laboratory results as given in ChEMBL document CHEMBL1144101, “Secobatzellines A and B, two new enzyme inhibitors from a deep-water Caribbean sponge of the genus Batzella” (J Nat Prod, 1999).
# pIC50: −log10 of the molar value.
# How the values were obtained:
# A549 = assay: Cytotoxicity against human A549 cells; format: functional, cell-based
# Caspase-3 = biological target: T1, Caspase-3 (Homo sapiens, UniProt P42574); assay: Inhibition of peptidase activity of CPP32
# T1 sequence (P42574 whole entry): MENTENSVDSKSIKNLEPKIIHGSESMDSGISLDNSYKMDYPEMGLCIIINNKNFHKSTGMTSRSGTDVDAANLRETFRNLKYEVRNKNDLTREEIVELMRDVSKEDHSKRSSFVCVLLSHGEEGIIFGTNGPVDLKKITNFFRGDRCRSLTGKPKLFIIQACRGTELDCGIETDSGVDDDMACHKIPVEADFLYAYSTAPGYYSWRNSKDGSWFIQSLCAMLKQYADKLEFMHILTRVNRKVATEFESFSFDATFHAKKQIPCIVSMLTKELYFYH
# P388 = assay: Cytotoxicity against mouse P388 cells; format: functional, cell-based
# [1] = Inhibition of bovine phosphatase activity of calcineurin by microtitre method; parameters: species or system Bos taurus
# Method in brief: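 Bovine calcineurin assayed together with bovine calmodulin, using p-nitrophenyl phosphate as the phosphatase substrate.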
smiles,measurement,setting,value
CC(=O)OCC(OC(C)=O)c1c[nH]c2c1C(=N)C(Cl)=C(N)C2=O (configuration not stated) [SECOBATZELLINE A DIACETATE],IC50,A549,0.12 µg/mL
same,pIC50,Caspase-3,5.63
same,IC50,P388,0.01 µg/mL
N=C1C(Cl)=C(N)C(=O)c2[nH]cc(C(O)CO)c21 (configuration not stated) [SECOBATZELLINE A],IC50,[1],0.55 µg/mL
same,IC50,A549,0.04 µg/mL
same,IC50,P388,0.06 µg/mL
CC(=O)OCC(OC(C)=O)c1c[nH]c2c1C(=O)C(Cl)=C(N)C2=O (configuration not stated) [SECOBATZELLINE B DIACETATE],IC50,A549,4.68 µg/mL
same,pIC50,Caspase-3,4.59
same,IC50,P388,3.83 µg/mL
NC1=C(Cl)C(=O)c2c(C(O)CO)c[nH]c2C1=O (configuration not stated) [SECOBATZELLINE B],IC50,[1],2.21 µg/mL
same,IC50,A549,2.86 µg/mL
same,IC50,P388,1.22 µg/mL
